Measurements reported in ChEMBL document CHEMBL1158041, “Diterpenoids, norditerpenoids, and secosteroids from the Formosan soft coral Cespitularia hypotentaculata” (2006).
≈ marks a conversion by molar mass, not a printed value.

Columns and labels:
P388 = assay: Cytotoxicity against mouse P388; format: functional
In short: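 Murine P-388 leukemia cells were a gift from an academic laboratory; cytotoxicity reported as ED50 in µg/mL.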

HT-29 = assay: Cytotoxicity against human HT-29; format: functional
In short: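 HT-29 human colon cells obtained from the American Type Culture Collection; cytotoxicity reported as ED50 in µg/mL.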

[1] = read-out: ED50 (the source's name)

Row | Structure (SMILES) | Activity (P388) | EC50 (HT-29; [1]) [µg/mL] | Activity (HT-29) | EC50 (P388; [1]) [µg/mL]
1 | CC(C)CCC[C@@H](C)[C@H]1CC[C@@H]([C@@H]2C[C@H]3O[C@]34C[C@@H](O)CC[C@]4(C)C2=O)[C@]1(C)CCO | Not toxic | 1 (≈ 2.3 µM) | – | –
2 | C=C1CC[C@@H]2CCC3=C(C(=O)[C@H](C3=O)/C(C)=C/[C@@H](O)C1)C2(C)C | Not toxic | – | Not toxic | –
3 | C=C1CC[C@@H]2CCC3=C(C2(C)C)[C@@](OC)(C/C(C)=C/[C@@H](O)C1)OC3=O | Not toxic | – | Not toxic | –
4 | C=C1CC[C@@H]2CC[C@H](OC(=O)C/C(C)=C/[C@@H](O)C1)C(=O)C2(C)C | Not toxic | – | Not toxic | –
5 | C=C1CC[C@@H]2CCC3=C(C(=O)[C@H]([C@H]3O)[C@@]3(C)O[C@@H]3[C@@H](O)C1)C2(C)C | Not toxic | – | Not toxic | –
6 | C=C1CC[C@@H]2CCC3=C([C@@H](C/C(C)=C/[C@@H](O)C1)OC3=O)C2(C)C [CESPITULARIN O] | – | – | Not toxic | 3.4 (≈ 10.7 µM)
7 | C=C1CC[C@@H]2CC[C@@H](O)[C@@](O)(C(=O)C/C(C)=C/[C@@H](O)C1)C2(C)C | Not toxic | – | Not toxic | –
8 | C=C1CC[C@@H]2CCC3=C(C(=O)[C@@H](/C(C)=C/[C@@H](OC(C)=O)C1)[C@H]3O)C2(C)C | Not toxic | – | Not toxic | –
9 | C=C1CC[C@@H]2CCC3=C(C(=O)[C@H](C3=O)/C(C)=C/[C@@H](OC(C)=O)C1)C2(C)C | Not toxic | – | Not toxic | –
10 | C=C1CC[C@@H]2O[C@@]2(C)CC[C@@H]2/C(=C/C=C/C(C)C)C(=O)OC[C@@H]12 | Not toxic | – | Not toxic | –
11 | C=C1CC[C@@H]2CC[C@H](O)[C@@](O)(C(=O)C/C(C)=C/[C@@H](O)C1)C2(C)C | Not toxic | – | Not toxic | –
12 | CC(C)[C@@H](C)[C@@]1(C)C[C@@H]1[C@@H](C)[C@H]1CC[C@@H]([C@@H]2C[C@H]3O[C@]34C[C@@H](O)CC[C@]4(C)C2=O)[C@]1(C)CCO | Not toxic | – | Not toxic | –
